Bioassay records: PubChem, several laboratories
Rev-erbA mod: modulates human Rev-erb alpha binding to DNA. P20393. Rev-erbα–FITC-DNA binding, fluorescence polarization, 90 min. activity, % at 10 µM. actives 0.79% (n = 370,000). AID 1259318;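 active means activity above about 14%, limit read from the data; passing the limit was not always enough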;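 further: 0% = DMSO wells with 35 nM protein and 100% = DMSO wells with 750 nM protein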
NR2E3 ag-1: agonists of human nuclear receptor NR2E3; actives 0.12% (n = 320,000); GST-NR2E3/biotin-RetCOR TR-FRET, 1536-well; Q9Y5X4; inhibition of corepressor binding, % at 4.78 µM;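 active means percent inhibition above the cutoff of mean plus 3 SD of all tested compounds, set per screening campaign, cut at about 20% in these data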;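 further: 0% = DMSO wells and 100% = biotin wells as full block of FRET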
Target sequence (Q9Y5X4 whole entry, looked up): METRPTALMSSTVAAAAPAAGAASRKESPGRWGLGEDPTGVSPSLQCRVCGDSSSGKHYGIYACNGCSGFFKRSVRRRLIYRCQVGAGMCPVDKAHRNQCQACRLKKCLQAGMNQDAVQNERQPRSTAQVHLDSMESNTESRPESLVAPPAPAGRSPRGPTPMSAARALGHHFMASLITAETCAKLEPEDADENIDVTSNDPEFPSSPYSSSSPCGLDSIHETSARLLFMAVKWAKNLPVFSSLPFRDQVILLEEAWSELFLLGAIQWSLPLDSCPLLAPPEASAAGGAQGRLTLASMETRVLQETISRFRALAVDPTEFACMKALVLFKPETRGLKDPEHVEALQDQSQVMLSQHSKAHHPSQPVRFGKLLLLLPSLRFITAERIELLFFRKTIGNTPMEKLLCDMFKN
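system = GST-tagged NR2E3 plus biotinylated RetCOR corepressor | input = 1.35 nM GST-NR2E3 | also added = 7 nM biotin-RetCOR | schedule = 5 h incubation at 4 °C | measured by = TR-FRET with europium anti-GST and streptavidin-D2, 340 nm excitation | read-out = percent loss of FRET ratio relative to control wells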
PG9 binder: PG9 antibody binding by small molecule. AID 624416. TR-FRET gp120-PG9 antibody binding. inhibition, % at 6.7 µM. actives 0.43% (n = 360,000); in the data active means inhibition above about 8.5%
NR2E3 ag-2: human photoreceptor-specific nuclear receptor agonism; Q9Y5X4; CHO-S Gal4-NCOR/VP16-NR2E3 two-hybrid, luciferase; inhibition of corepressor binding, % at 3.98 µM; actives 0.35% (n = 360,000);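 active means inhibition above the mean of all tested compounds plus 3 SD, cut at about 70% in these data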;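 further: 0% = DMSO with NR2E3 transfected cells and 100% = cells lacking NR2E3 construct; higher means lower luciferase signal from less NR2E3 corepressor binding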
NR2E3 ag confirm: confirmation of human NR2E3 agonists; shares compounds with NR2E3 ag-2; CHO-S mammalian two-hybrid NR2E3-NCOR, luciferase luminescence; inhibition, % at 3.98 µM; actives 51% (n = 2,300); AID 624378;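 active means average inhibition above a cutoff equal to the mean inhibition of all tested compounds plus one SD, cut at about 70% in these data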;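 further: 0% = DMSO in NR2E3 cells and 100% = DMSO in cells lacking NR2E3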
VP16 counter: counter-screen for NR2E3 agonists: GAL4-VP16 reporter inhibitors. CHO-S GAL4-VP16 luciferase reporter, luminescence. inhibition, % at 3.98 µM. actives 29% (n = 2,300). shares compounds with NR2E3 ag-2;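 active means mean inhibition above a cutoff equal to the average over all tested compounds plus one standard deviation, cut at about 70% in these data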;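 further: luciferase from a UAS reporter driven by GAL4-VP16 transactivation; 0% = DMSO with VP16-transfected cells and 100% = DMSO with cells lacking VP16; higher means less reporter light so more repression of VP16 activity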
PG9 bind confirm: PG9 antibody binding, confirmed | inhibition, % at 6.7 µM | shares compounds with PG9 binder | TR-FRET PG9 antibody binding, biochemical | actives 90% (n = 1,500); in the data active means inhibition above about 9%
PGV04 counter: binds control antibody PGV04 in PG9 binder counter-screen | shares compounds with PG9 binder | TR-FRET PGV04 antibody-gp120 binding, biochemical | inhibition, % at 6.7 µM | actives 95% (n = 1,500); in the data active means inhibition above about 9.5%
PG9 bind DR: small molecules binding HIV-1 gp120 antibody PG9. shares compounds with PG9 binder. 95 tested, under 10 active. IC50, µM. AID 651848. TR-FRET PG9 antibody-gp120 binding inhibition; in the data active means IC50 below about 10 µM
PGV04 DR counter: PGV04 binding, dose response counter-screen | shares compounds with PG9 binder | TR-FRET binding to control antibody PGV04 | IC50, µM | actives 20% (n = 95) | AID 651937
PG126 DR counter: binds control antibody PG126 in PG9 counter-screen. shares compounds with PG9 binder. TR-FRET binding to antibody PG126, counterscreen. IC50, µM. actives 20% (n = 95). AID 651939
NR1D1 mod conf: Rev-erb alpha (human) modulation, hit confirmation | shares compounds with Rev-erbA mod | Rev-erb alpha FITC-DNA binding, fluorescence polarization, 90 min | actives 61% (n = 3,000) | activation, % at 25 µM;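 active means activation at or above a set limit, or at least 3 SD above the negative control mean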;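 further: 0% = 35 nM protein with DMSO and 100% = 750 nM protein high control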
RORg counter: counter-screen for Rev-erb alpha modulators: RORgamma DNA binding; shares compounds with Rev-erbA mod; purified RORgamma protein-FITC-DNA binding, fluorescence polarization; IC50, µM; actives 8% (n = 910); AID 1259320;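 active means Compounds whose fitted half-maximal concentration for disrupting protein-DNA binding is below 10 micromolar; the record names Rev-erb in its text, so the target is in doubt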
An asterisk follows results filed as active; i = inactive; . = not tested or not shown. The list is not random: actives were taken first. Their share in the collection is about 1.4%. Unless noted, no stated cut-off is given here; in the data, active means IC50 below about 9 µM; inactive means the rest.

SMILES	Rev-erbA mod	NR2E3 ag-1	PG9 binder	NR2E3 ag-2	NR2E3 ag confirm	VP16 counter	PG9 bind confirm	PGV04 counter	others
CSc1cccc(NS(=O)(=O)c2ccc(-c3coc(C)n3)cc2)c1	-3	-1	-1	93*	77*	60	.	.
COc1ccc(-c2c(Sc3ccccc3)c3cc(-c4ccc5c(c4)OCO5)ccc3n2C)cc1	20*	.	37*	-28	.	.	88*	57*	PG9 bind DR=2.9*;PGV04 DR counter=2.1*;PG126 DR counter=2.1*;NR1D1 mod conf=-34
N#Cc1ccc(-c2ccc3c(c2)OCO3)nc1SCC(=O)OCc1ccccc1	24*	-4	13*	-20	.	.	14*	29*	NR1D1 mod conf=19*
O=C(Cc1ccc(S(=O)(=O)N2CCOCC2)s1)N1CCN(c2cccc(C(F)(F)F)c2)CC1	.	-1	.	72*	81*	61	.	.
CC(=O)c1ccc(N2CCN(C(=S)NCCCN(C)C)CC2)cc1	2	-1	-1	-4	.	.	.	.
Cc1c(Cl)ccc2c(C(=O)O)cc(-c3ccccc3)nc12	-2	3	4	-5	.	.	.	.
COc1ccc(C2CC(=O)C(C3NCCc4ccccc43)=C(O)C2n2cncn2)cc1 (centres undefined)	-2	0	0	-18	.	.	.	.
COc1ccc(NC(=O)N(C)[C@H]2C[C@H]3c4[nH]c5c(-c6cccc(C)c6)cccc5c4CCN3C(=O)[C@H]2[C@H](C)O)cc1	0	.	.	.	.	.	.	.
COc1ccc(Cc2noc(CN3CCC(c4ccncc4)CC3)n2)cc1OC	-4	-1	1	-4	.	.	.	.
COc1ccc(N(CC(=O)NC2CCCC2)S(=O)(=O)c2c(C)[nH]c(=O)[nH]c2=O)cc1	-3	6	-1	2	.	.	.	.
CCOC(=O)N1CCN(c2ncnc3c2[nH]c2ccc(F)cc23)CC1	-7	1	2	80*	95*	73*	.	.
CC1Cc2cc(/C=C3/SC(=S)NC3=O)ccc2O1 (centres undefined)	1	-2	-3	-58	.	.	.	.
Cc1cccc(NC(=O)COn2nnc3ccc(S(C)(=O)=O)cc32)c1	-1	0	-1	3	.	.	.	.
CN1C(=O)C(=O)N2C(=C[C@]3(c4c[nH]c5ccccc45)c4ccccc4N[C@H]23)C1=O	-4	.	.	.	.	.	.	.
Cc1[nH]nc(S(=O)CC(=O)O)c1[N+](=O)[O-] (centres undefined)	-1	4	-2	59	1	-7	.	.
CCN1/C(=C/c2ccc3cc(C)ccc3[n+]2CC)Sc2cc(C)ccc21	29*	.	-6	90*	100*	85*	.	.	NR1D1 mod conf=51*;RORg counter=>40
COc1cc(/C=C2\COC/C(=C\c3cc(OC)c(OC)c(OC)c3)C2=O)cc(OC)c1OC	-8	.	-2	86*	100*	82*	.	.
COC(=O)c1cccc(Cn2ccc3ccc(-c4ccc5ccn(C(=O)c6ccccc6)c5c4)cc32)c1	17	.	.	.	.	.	.	.
CC1(C)COCN1C(=O)c1ccc(Cl)c(Cl)c1	2	0	0	-20	.	.	.	.
CCn1c(SC(C)C(=O)Nc2ccc(N3CCOCC3)cc2)nnc1C1CC1 (centres undefined)	1	2	-1	-13	.	.	.	.
CC(C)(C)C(=O)NC(=S)NNC(=O)c1ccc(-c2ccccc2)cc1	.	3	.	62	96*	52	.	.
COc1ccc(NC(=O)NNC(=O)COc2ccc3ccccc3c2)cc1OC	2	0	0	-41	.	.	.	.
COC(=O)c1ccc2nc(Nc3nc4c(F)cc(F)cc4s3)sc2c1	38*	1	0	58	29	-47	.	.	NR1D1 mod conf=33*;RORg counter=>40
O=C(CCS(=O)(=O)c1ccc2c(c1)NC(=O)CO2)NCc1ccccc1	4	-1	-3	-21	.	.	.	.
O=c1c2cnn(-c3ccccc3)c2nc(-c2cccs2)n1-c1cccc(Cl)c1	3	2	-2	-9	.	.	.	.
SMILES	Rev-erbA mod	NR2E3 ag-1	PG9 binder	NR2E3 ag-2	NR2E3 ag confirm	VP16 counter	PG9 bind confirm	PGV04 counter	others
COc1ccc(C(=O)c2c(C(F)(F)F)oc3c2C(=O)c2ccccc2C3=O)cc1OC	3	6	1	89*	100*	54	.	.
Cc1ccc(C(O)c2ncc(-c3ccc(Cl)cc3)[nH]2)cc1F (centres undefined)	-6	.	1	46	.	.	.	.
Cc1nc2cc(NCc3nc4ccccc4n3Cc3ccccc3)ccc2n1C	-19	1	-2	59	-109	-122	.	.
CCn1c2ccccc2c2cc(NC(=O)CSc3nnnn3-c3ccccc3)ccc21	39*	1	10*	70	54	21	9.2*	18*	NR1D1 mod conf=24*
O=C(Nc1ccc(Br)c2ccccc12)c1ccc2ccccc2c1O	5	38*	36*	107*	99*	79*	31*	37*
COc1ccc(CNC(=O)c2sccc2-c2ccccc2)cc1OC	0	0	0	58	28	30	.	.
O=c1cc(N2CCN(c3ccccc3)CC2)[nH]c(=O)n1C1CCCCC1	-5	0	1	54	92*	19	.	.
CC1(C)Cc2c(cnn2-c2ccccc2)C(NC(=O)CCN2CCCCO2)C1 (centres undefined)	-1	-3	-3	0	.	.	.	.
Cc1ccc(S(=O)(=O)N(CC(=O)Nc2ccccc2C(=O)O)c2cccc(Cl)c2C)cc1	-8	0	0	90*	98*	37	.	.
CCn1c(=O)cc(OCC(=O)N2CCCCCC2)c2ccccc21	-3	-1	1	-3	.	.	.	.
COC(=O)C1CCCCN1C(=O)c1cc(COc2cccc3cnccc23)on1 (centres undefined)	1	3	-1	102*	95*	88*	.	.
CCc1cccc(NC(=O)c2ccc(Cn3c(=O)[nH]c4ccsc4c3=O)cc2)c1	55*	12	25*	-26	.	.	29*	40*	NR1D1 mod conf=60*;RORg counter=i
